# “Also recorded” adds a separate entry of the source.
# Experiments:
# [1] = tested on: AGS cells overexpressing WNT1; experiment: Lactose/mannose treatment of WNT1-overexpressing AGS cells; type: cell-based, human; conditions: 50 mM, 4 h preincubation
# In short: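 AGS cells were transfected with HA-WNT1. Lactose or mannose (50 mM) was added 4 h before cell extraction, and the indicated proteins were then detected in the extracts.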
# cells = conditions: cited from earlier work
# AGS cells = type: cell-based, human
# [2] = target: human STAT3 (residues 127–688) (Homo sapiens, UniProt P40763); experiment: ITC binding of galectin-3 peptides to STAT3; conditions: abstract statement
# In short: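 Human STAT3 residues 127–688 was expressed from pET22b(+) and purified. ITC was run at 25 °C. Wild-type and Y45-phosphorylated galectin-3 peptides (140 μM each) in 20 mM Tris pH 7.5, 300 mM NaCl were injected at 220 s intervals into 7 μM STAT3. Heats of dilution from buffer controls were subtracted, and data were fitted to a single set of binding sites model.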
# Chain of human STAT3 (residues 127–688) (P40763 127-688): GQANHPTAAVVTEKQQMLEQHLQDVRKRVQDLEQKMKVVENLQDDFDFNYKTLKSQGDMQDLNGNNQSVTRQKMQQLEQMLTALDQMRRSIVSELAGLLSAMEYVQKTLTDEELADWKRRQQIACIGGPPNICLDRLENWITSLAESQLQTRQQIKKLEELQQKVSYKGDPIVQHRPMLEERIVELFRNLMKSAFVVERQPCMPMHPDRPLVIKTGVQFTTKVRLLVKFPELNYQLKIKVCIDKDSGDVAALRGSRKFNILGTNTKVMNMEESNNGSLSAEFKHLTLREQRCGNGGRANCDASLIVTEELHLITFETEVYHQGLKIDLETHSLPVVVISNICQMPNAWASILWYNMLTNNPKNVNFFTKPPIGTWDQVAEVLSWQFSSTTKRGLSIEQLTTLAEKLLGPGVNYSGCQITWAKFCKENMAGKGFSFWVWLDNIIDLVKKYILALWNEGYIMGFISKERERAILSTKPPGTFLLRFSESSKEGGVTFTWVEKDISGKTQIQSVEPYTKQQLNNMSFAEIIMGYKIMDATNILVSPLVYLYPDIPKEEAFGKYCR
compound,measurement,setting,value
OC[C@H]1O[C@@H](O[C@H]2[C@H](O)[C@@H](O)C(O)O[C@@H]2CO)[C@H](O)[C@@H](O)[C@H]1O (mixture of isomers) [lactose],inhibition of STAT3 phosphorylation,[1],did not inhibit
same,inhibition of β-catenin stability,[1],did not inhibit
same,cellular uptake of lactose,cells; stated without reference,too polar to be taken up by the cells
OC[C@H]1O[C@H](Sc2ccc(Cl)c(Cl)c2)[C@H](O)[C@@H](n2cc(-c3cc(F)c(F)c(F)c3)nn2)[C@H]1O [GB1107],uptake across cell membranes,cells,improved uptake across cell membranes; also recorded: can penetrate into cells
OC[C@H]1OC(O)[C@@H](O)[C@@H](O)[C@@H]1O (stereo partly drawn) [mannose],inhibition of STAT3 phosphorylation,[1],did not inhibit
same,inhibition of β-catenin stability,[1],did not inhibit
IL-6: IL-6 cytokine,STAT3 phosphorylation on IL-6 treatment,"AGS cells; AGS cells, IL-6 alone",induced STAT3 phosphorylation
YPGQ [peptide of galectin-3 (Y45-Q48)],enhancement of STAT3 phosphorylation,AGS cells; abstract statement,enhanced its phosphorylation
same,direct binding to the STAT3 SH2 domain,[2],directly bound to the STAT3 SH2 domain

# Source: PMC9907361 (Gastric cancer : official journal of the International …, 2021)
